High-throughput results as filed in PubChem BioAssay.
Most compounds without a hit are left out; they make up all but 3.7% or so of the library.
Cl transport mod: modulators of human KCC2 chloride dependent transport. Q9H2X9. KCC2 cells, thallium flux FluoZin-2 fluorescence. B-score of Tl+ flux slope (higher = more flux/activation; lower = inhibition) at 10 µM. 190,000 compounds, 2.2% hits;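 active = thallium flux slope and its plate-corrected score both differing from the plate sample mean at a set confidence after two filtering rounds, in either direction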;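 also: slope of fluorescence scaled to starting intensity during 10 to 20 s after thallium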
Arbovirus anti: arbovirus infection inhibition | 200,000 compounds, 0.37% hits | inhibition, % at 10 µM | arbovirus infection cell-based antiviral screen; in the data active = inhibition above about 30%
ROMK mod: modulates human ROMK potassium channel activity. P48048. Tet-inducible ROMK, thallium flux fluorescence; actives lie on both sides. B-score at 10 µM. 130,000 compounds, 2% hits;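 active = signal ratio slope over the read window, or its plate-corrected B-score, at least 3 SD from the plate mean, either direction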;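 also: B-score of the F/F0 ratio slope over 7 to 12 s after thallium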
m-calpain inh: inhibitors of pig calpain II; 220,000 compounds, 0.37% hits; inhibition, % at 16 µM; purified calpain II, fluorogenic peptide substrate, 30 min;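 active = inhibition above about 50%, limit read from the data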
MDM2 E3 inh: Mdm2 E3 ligase (human) inhibition; Q00987; cell-based MDM2 ubiquitination luciferase reporter, 2 h; 0 = plate control, 100 = twice control, blank-subtracted; signal enhancement, % at 5 µM; 210,000 compounds, 0.11% hits;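 active = signal enhancement of 30% or more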;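 also: luminescence tracks abundance of the self-degrading MDM2-luciferase fusion protein; higher signal means inhibition of MDM2 E3 ligase activity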
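test system = mammalian cells stably expressing self-ubiquitinating, self-degrading MDM2 E3–luciferase fusion | quantity = 2000 cells/well | incubation = cell settling 4 h, compound treatment 2 h, both 37 °C | signal = luminescence with SteadyLite reagent, 15 min at room temperature | evaluation = % enhancement relative to plate controls after blank subtraction | benchmarks = plate controls and plate blanks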
PKD1 kinase inh: PKD1 (human) kinase inhibition; Q15139; PKD1 kinase fluorescence polarization assay; inhibition, % (concentration not given with the values); 200,000 compounds, 0.056% hits; in the data active = inhibition above about 50%
Target sequence (Q15139 whole entry, looked up): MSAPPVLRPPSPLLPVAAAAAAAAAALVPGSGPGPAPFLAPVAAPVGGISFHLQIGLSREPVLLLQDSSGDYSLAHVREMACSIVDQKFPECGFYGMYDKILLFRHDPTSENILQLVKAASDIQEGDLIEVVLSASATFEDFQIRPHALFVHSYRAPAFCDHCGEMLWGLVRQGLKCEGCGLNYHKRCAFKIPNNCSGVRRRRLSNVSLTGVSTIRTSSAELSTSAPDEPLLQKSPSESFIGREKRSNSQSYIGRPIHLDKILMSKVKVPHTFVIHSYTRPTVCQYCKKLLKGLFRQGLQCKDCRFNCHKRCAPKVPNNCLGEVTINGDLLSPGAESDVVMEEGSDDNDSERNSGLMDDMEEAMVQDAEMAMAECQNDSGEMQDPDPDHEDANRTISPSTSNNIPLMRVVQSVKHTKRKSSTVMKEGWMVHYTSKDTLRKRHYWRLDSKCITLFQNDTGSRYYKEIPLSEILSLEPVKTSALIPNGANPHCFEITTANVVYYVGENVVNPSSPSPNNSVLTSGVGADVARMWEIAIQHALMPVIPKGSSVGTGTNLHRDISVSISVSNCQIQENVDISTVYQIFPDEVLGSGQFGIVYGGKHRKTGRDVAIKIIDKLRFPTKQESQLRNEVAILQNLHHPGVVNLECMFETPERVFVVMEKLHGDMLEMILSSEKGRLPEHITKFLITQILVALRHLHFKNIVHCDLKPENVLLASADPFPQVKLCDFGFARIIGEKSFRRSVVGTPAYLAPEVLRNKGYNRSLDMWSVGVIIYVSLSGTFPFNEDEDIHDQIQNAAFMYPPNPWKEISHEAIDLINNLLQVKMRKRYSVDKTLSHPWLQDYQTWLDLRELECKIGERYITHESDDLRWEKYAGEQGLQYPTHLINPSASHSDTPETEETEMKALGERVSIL
Starred values were filed as active, the others as inactive; i = inactive; nt = no result shown.

SMILES	Cl transport mod	Arbovirus anti	ROMK mod	m-calpain inh	MDM2 E3 inh	PKD1 kinase inh
Cc1ccccc1Nc1scc(-c2ccc(Cl)cc2)[n+]1-c1ccccc1C	-0.41	9	-0.02	50*	0	-3
O=C(Nc1nnc(SCc2ccccc2Cl)s1)C1COc2ccccc2O1 (stereo unspecified)	0.95	41*	nt	-7	-9	0
COc1ccccc1NS(=O)(=O)c1ccc(O)c(C(=O)OCC(=O)N2c3ccccc3CC2C)c1 (stereo unspecified)	-2.3	2	-0.91	-89	1	0
COc1ccc(C)cc1Nc1ccc(C(=O)O)cc1[N+](=O)[O-]	0.52	0	0.36	18	0	2
C=C(C)CNC(=S)N/N=C/c1ccc(NC(C)=O)cc1	0.36	2	-0.024	62*	1	-5
C/C(N)=C(/C#N)C(=O)CSc1nc2cc(Cl)ccc2c(=O)n1-c1ccc(C)cc1	8.7*	9	nt	0	-11	-8
COc1ccc(C2C=C(c3ccc(Br)s3)Nc3ncnn32)cc1OC (stereo unspecified)	i	90*	nt	-23	-22	-4
Cc1ccc(/C(=C\CN2CCCC2)c2ccccn2)cc1	1.7	nt	nt	6	3	nt
CC1=NN(c2ccccc2)C(=O)/C1=C\c1c(C)[nH]n(-c2ccccc2)c1=O	0.58	4	-3.6*	-36	-1	4
COCC(C)n1c(SCc2nc3ccccc3c(=O)[nH]2)nc2ccccc2c1=O (stereo unspecified)	-0.085	45*	-2	-52	-2	3
CC1C/C(=C\c2cccnc2)C(=O)/C(=C/c2cccnc2)C1 (stereo unspecified)	-0.18	-31	-6.1*	-9	-18	-4
CC1(C)Cc2nc(-c3ccccc3)nc(NNC(=O)c3ccco3)c2CO1	-0.43	nt	0.091	16	12	nt
COc1ccc(CNc2nc3c(c(=O)n(Cc4ccc(Cl)cc4)c(=O)n3C)n2C)cc1	-1.1	8	-0.72	84*	-16	1
CCN(CC)C(=S)NC(=O)c1ccc(Cl)cc1Cl	12*	-4	1.4	-30	-5	2
CCOc1ccc(Cl)cc1S(=O)(=O)N1CCN(c2ccc(F)cc2)CC1	nt	0	nt	59*	-4	-7
Cc1cc(C)n2nc(C(=O)OCC(=O)N(CC(C)C)CC(C)C)nc2n1	-0.034	-7	2	11	-8	-2
CCC(c1nnnn1C(C)(C)CC)N(CCCO)Cc1cc2cc(C)cc(C)c2[nH]c1=O (stereo unspecified)	-0.77	18	nt	2	-12	7
COc1ccc(C(=O)/C(C#N)=N/Nc2ccc([N+](=O)[O-])cc2)cc1	-3.6*	-21	6*	-22	-52	1
CCCC(C)C(=O)Nc1ccc(S(=O)(=O)Nc2nccs2)cc1 (stereo unspecified)	0.45	10	-0.5	-22	-9	-4
Cc1ccc(S(=O)(=O)N(C)C)cc1NC(=O)c1cccnc1Oc1ccccc1	-0.033	nt	nt	-17	-1	nt
Cc1cnc(NC(=O)c2ccc(-c3nc4ccccc4s3)o2)s1	nt	51*	-0.00069	-76	-18	3
CCOc1cc(CNc2ncn[nH]2)ccc1OCC(=O)NC(C)(C)C	0.63	5	1.3	4	-4	-6
COc1ccc(CNC(=O)CSc2nc3cccnc3s2)cc1	nt	nt	nt	-9	-14	nt
CC1CC(c2ccccc2)n2nc(NC(=O)c3ccco3)nc2N1 (stereo unspecified)	1.4	-4	-6.6*	10	-20	-11
CN(C)S(=O)(=O)c1ccc(C(=O)Nc2nnc(-c3cccs3)o2)cc1	-0.31	11	-0.74	31	-34	-5
COc1ccc(Nc2nc(=O)c3cc([N+](=O)[O-])ccc3s2)cc1	1.6	nt	nt	60*	nt	nt
Cc1[nH]c2ccccc2c1C(O)CN1CCC2(CC1)OCCO2 (stereo unspecified)	0.24	nt	nt	-4	-6	nt
O=C(COC(=O)c1cc(-c2ccccc2)nc2ccccc12)Nc1ccc2c(c1)OCO2	0.7	-2	nt	-23	-2	1
O=C(NNc1ccccc1[N+](=O)[O-])Nc1cccc(Cl)c1	0.52	nt	nt	9	nt	nt
CC(=O)c1cc(-c2ccccc2)n(CC(=O)N2CCCC2)c1C	0.35	7	0.055	-18	-7	1
